Assay [1] is described as follows: (§1) Inhibition of soybean lipoxygenase measured for 6 mins. More on the design: species or system Glycine max. In outline: (§2)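 Soybean lipoxygenase (250 U/mL) with sodium linoleate (100 µM) as substrate in Tris-HCl pH 9.0. Compounds added in 60% ethanol. Absorbance at 234 nm followed for 6 min at 28 °C. Each concentration assayed twice.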
The test system of assay [2] is Rattus norvegicus. The assay can be described thus: Antidyslipidemic activity against triton WR-1339-induced hyperlipidemia in rat assessed as reduction in plasma total cholesterol level at 56 umol/kg, ip after 24 hrs relative to control. In kind it is functional. More on the design: scale not given: the % may be the effect or the level left. In outline: (§3)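 Hyperlipidemia induced in male Wistar rats by ip Triton WR 1339 (200 mg/kg, aqueous). Test compounds in saline given ip 1 h later; saline-only controls. Blood drawn from the aorta 24 h later. Plasma total cholesterol, LDL-cholesterol and triglycerides measured with commercial kits in duplicate. Values are means of 8–10 rats per compound.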

In assay [3] the test system is Rattus norvegicus. The assay can be described thus: Antidyslipidemic activity against triton WR-1339-induced hyperlipidemia in rat assessed as reduction in plasma LDL-cholesterol level at 56 umol/kg, ip after 24 hrs relative to control. In kind it is functional. More on the design: scale not given: the % may be the effect or the level left. In outline:
as §3

Assay [4] has as its system Rattus norvegicus. The experiment in a line: Antidyslipidemic activity against triton WR-1339-induced hyperlipidemia in rat assessed as reduction in plasma triglyceride level at 56 umol/kg, ip after 24 hrs relative to control. In kind it is functional. More on the design: scale not given: the % may be the effect or the level left. A digest of the protocol:
as §3

Assay [5] deals with Glycine max. Described as §1. A digest of the protocol:
as §2

A further assay deals with T1, Squalene synthase (Rattus norvegicus, UniProt Q02769).
T1 sequence (Q02769 whole entry): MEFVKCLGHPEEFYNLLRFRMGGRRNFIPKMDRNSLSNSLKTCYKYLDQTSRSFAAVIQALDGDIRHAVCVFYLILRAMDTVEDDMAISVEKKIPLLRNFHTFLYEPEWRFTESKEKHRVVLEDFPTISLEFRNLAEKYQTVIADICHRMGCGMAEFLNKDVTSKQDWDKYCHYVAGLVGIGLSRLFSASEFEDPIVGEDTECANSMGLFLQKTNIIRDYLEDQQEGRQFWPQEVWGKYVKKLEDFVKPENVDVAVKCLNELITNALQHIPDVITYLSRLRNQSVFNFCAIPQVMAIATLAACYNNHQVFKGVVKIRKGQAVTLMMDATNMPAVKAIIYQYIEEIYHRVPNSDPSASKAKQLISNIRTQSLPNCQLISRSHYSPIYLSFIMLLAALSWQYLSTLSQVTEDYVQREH
The assay can be described thus: Inhibition of squalene synthase in rat liver microsomes assessed as [3H] FPP to squalene conversion level after 10 mins by scintillation counting. More on the design: species or system Microsome. A digest of the protocol:
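Rat liver microsomes (18 µg protein/mL) in 50 mM phosphate pH 7.4 with 10 mM MgCl2 and 0.5 mM NADPH, preincubated with compounds for 10 min at 37 °C. Started with [3H]FPP and run for 10 min at 37 °C. Stopped with 15% ethanolic KOH, then 65 °C for 30 min. Squalene extracted into petroleum ether, washed and counted by scintillation. Triplicates; IC50 is the concentration giving 50% inhibition.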
For orientation: Microsomes from liver hold many membrane-bound enzymes, among them those of drug oxidation.

A further assay relates to Liver microsomes. The experiment in a line: Antioxidant activity in rat hepatic microsomes assessed as inhibition of lipid peroxidation after 45 min by spectrophotometric analysis. In kind it is functional, Microsome. In outline: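 Non-enzymatic peroxidation of rat hepatic microsomal lipids in buffer (150 mM, pH 7.4). Compounds in DMSO, 10 µM–1 mM. Started with fresh FeSO4 and incubated at 37 °C for 45 min. Thiobarbituric acid-reactive material read at 535 against 600 nm. Run in duplicate.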

In assay [6] the test system is Glycine max. The assay can be described thus: Inhibition of soybean lipoxygenase at up to 150 uM. As to conditions: TDE = time-dependent effect. In outline: as §2
In assay [7] the test system is Rattus norvegicus. The assay can be described thus: Antiinflammatory activity in Wistar rat assessed as inhibition of carrageenan-induced paw edema at 300 umol/kg, ip after 3.5 hrs. Format: functional. In outline: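 Male Wistar rats (150–180 g) received 0.1 mL of 2% w/v carrageenan in saline intradermally into the right hind paw; the left paw served as control. Compounds were given ip right after carrageenan. Edema was taken as paw weight increase at 3.5 h and expressed as % inhibition versus the control group. Means of 8–10 rats; Student's t-test.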
For orientation: The carrageenan paw model is a standard test of acute inflammation.

pIC50: −log10 of the molar value. The source made the active and inactive calls. No cut-off for these calls is given here.

Usually pIC50 stands for the IC50 on a negative log10 scale, so that one unit is a factor of ten. Regarding `CN1CC(O)(c2ccc(-c3ccccc3)cc2)OC2CCCCC21` (stereo unspecified), the pIC50 in [1] was 3.96. The values for the Activity in the assay on Rattus norvegicus [2], in the assay on Rattus norvegicus [3] and in the assay on Rattus norvegicus [4] were 54%, 51% and 49%, respectively.
As for `Br.COc1ccc2cc(C3(O)CN4CCCCC4CO3)ccc2c1` (stereo unspecified), the pIC50 in assay [1] is 4.28; on Squalene synthase, 4.73; with Liver microsomes, 3.41. Also, the inhibition entry in the assay on Glycine max [5] is “Dose-dependent effect”; in the assay with Glycine max [6], “tde”. For the same compound, the figures for the Activity in the assay with Rattus norvegicus [2], in the assay with Rattus norvegicus [3] and in the assay with Rattus norvegicus [4] were 45%, 46% and 37%, respectively. Also, in the assay with Rattus norvegicus [7], the outcome was Active.
Regarding `Br.COc1ccc2cc(C3(O)CN(C)C4CCCCC4O3)ccc2c1` (stereo unspecified), the pIC50 is 4.08 in assay [1], 4.40 on Squalene synthase and 3.66 with Liver microsomes. Further, the inhibition entry is “Dose-dependent effect” with Glycine max [5] and “tde” in the assay with Glycine max [6]. Moreover, the Activity in the assay on Rattus norvegicus [2] is 36%; in the assay on Rattus norvegicus [3] it was 33%; in the assay with Rattus norvegicus [4], 47%; in the assay on Rattus norvegicus [7], 53%.
On to `Br.CN1CCOC(O)(c2ccc3ccccc3c2)C1` (stereo unspecified), for which the pIC50 in assay [1] was below 3.52; at Squalene synthase it was 3.87; in the assay on Liver microsomes it was 3.19. The Activity with Rattus norvegicus [2] worked out at 51%; with Rattus norvegicus [3] it was 36%; in the assay on Rattus norvegicus [4], 40%. For the same compound, the result in the assay with Rattus norvegicus [7] was Active.
As for `Br.CN1CC(O)(c2ccc3ccccc3c2)OC2CCCCC21` (stereo unspecified), the values for the pIC50 (in [1]; on Squalene synthase; in the assay on Liver microsomes) were below 3.52, 4.82 and 3.22, respectively. Moreover, the Activity is 43% in the assay with Rattus norvegicus [2], 39% with Rattus norvegicus [3], 51% in the assay with Rattus norvegicus [4] and 54% in the assay with Rattus norvegicus [7].
`Br.CN1CCOC(O)(c2ccc(-c3ccc4ccccc4c3)cc2)C1` (stereo unspecified): the pIC50 in assay [1] was below 4.00; at Squalene synthase it was 5.72; with Liver microsomes, 4.15. Also, the Activity stood at 37% with Rattus norvegicus [2], 59% with Rattus norvegicus [3] and 28% in the assay with Rattus norvegicus [4]. In addition, in the assay with Rattus norvegicus [7], the outcome was Active.
In the case of `Br.COc1ccc2cc(-c3ccc(C4(O)CN(C)CCO4)cc3)ccc2c1` (stereo unspecified), the pIC50 in [1] is below 4.00; at Squalene synthase, 5.16; with Liver microsomes it was 4.52. The values for the Activity in the assay on Rattus norvegicus [2], with Rattus norvegicus [3] and in the assay with Rattus norvegicus [4] were 41%, 9% and 30%, respectively.
With `CC(C)(Sc1cc(C(C)(C)C)c(O)c(C(C)(C)C)c1)Sc1cc(C(C)(C)C)c(O)c(C(C)(C)C)c1` [PROBUCOL], the values for the Activity with Rattus norvegicus [2], in the assay with Rattus norvegicus [3] and in the assay with Rattus norvegicus [4] were 18%, 18% and 11%, respectively.
With `Br.COc1ccc2cc(C3(O)CN(C)CCO3)ccc2c1` (stereo unspecified), the pIC50 in assay [1] was 4.70; on Squalene synthase, 3.81; with Liver microsomes it was 3.05. Also, the values for the inhibition entry in the assay with Glycine max [5] and with Glycine max [6] were “Dose-dependent effect” and “tde”, respectively. Further, the Activity with Rattus norvegicus [2] is listed as 62%; in the assay with Rattus norvegicus [3] it was 24%; in the assay on Rattus norvegicus [4] it was 51%; in the assay with Rattus norvegicus [7] it was 58%.
Turning to `Br.COc1ccc2cc(-c3ccc(C4(O)CN5CCCCC5CO4)cc3)ccc2c1` (stereo unspecified), the figures for the pIC50 (in assay [1]; at Squalene synthase; in the assay with Liver microsomes) were below 4.00, 4.74 and 4.19, respectively. For the same compound, the Activity in the assay on Rattus norvegicus [2] came out at 19%; in the assay with Rattus norvegicus [3], 29%; with Rattus norvegicus [4], 6%. Further, the result in the assay on Rattus norvegicus [7] was Active.
Consider `Br.OC1(c2ccc3ccccc3c2)CN2CCCCC2CO1` (stereo unspecified), for which the negative-log IC50 (pIC50) in assay [1] is below 3.52; at Squalene synthase it was 3.89; with Liver microsomes it was 3.36. Further, the Activity came out at 33% in the assay with Rattus norvegicus [2], 42% with Rattus norvegicus [3] and 41% in the assay on Rattus norvegicus [4]. Moreover, in the assay with Rattus norvegicus [7], the outcome was Active.
`Br.COc1ccc2cc(-c3ccc(C4(O)CN(C)C5CCCCC5O4)cc3)ccc2c1` (stereo unspecified): the negative-log IC50 (pIC50) in assay [1] was below 4.00; at Squalene synthase, 5.85; with Liver microsomes, 4.32. For the same compound, the Activity in the assay on Rattus norvegicus [2] was found to be 32%; with Rattus norvegicus [3], 54%; in the assay with Rattus norvegicus [4], 82%. Besides, the outcome in the assay with Rattus norvegicus [7] was Active.
As to `Br.CN1CC(O)(c2ccc(-c3ccc4ccccc4c3)cc2)OC2CCCCC21` (stereo unspecified), the negative logarithm of the IC50 (pIC50) is below 4.00 in [1], 6.10 at Squalene synthase and 3.93 with Liver microsomes. Further, the Activity in the assay with Rattus norvegicus [2] is given as 43%; with Rattus norvegicus [3], 48%; in the assay on Rattus norvegicus [4] it was 32%.
`COc1ccc2cc([C@H](C)C(=O)O)ccc2c1` [NAPROXEN] showed a pIC50 in [1] of 4.62. Moreover, in the assay with Rattus norvegicus [7], the Activity was 51%.
On to `Br.OC1(c2ccc(-c3ccc4ccccc4c3)cc2)CN2CCCCC2CO1` (stereo unspecified), for which the figures for the pIC50 (in assay [1]; in the assay with Liver microsomes) were below 4.00 and 3.93, respectively. For the same compound, the Activity with Rattus norvegicus [2] was determined as 49%; in the assay on Rattus norvegicus [3] it was 33%; in the assay on Rattus norvegicus [4], 34%. In addition, the result with Rattus norvegicus [7] was Active.

Values taken from ChEMBL document CHEMBL1268937, “Design of more potent squalene synthase inhibitors with multiple activities” (Bioorg Med Chem, 2010).
